1 molecule from ChEMBL document CHEMBL3351316, “Scaffold hopping approach on the route to selective tankyrase inhibitors” (Eur J Med Chem, 2014) can be followed below.

Active and inactive are the calls of the source. The calls are words filed in the database; no cut-off is given here.

Broadly, the inhibition is the relative decrease from the control value, in per cent. Broadly, the IC50 is the midpoint of a concentration-inhibition curve.

One assay concerns DLD-1. Kind of assay: Growth inhibition of human DLD1 cells at 1 uM to 10 uM. Format: functional, cell-based. In outline: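 DLD-1 colorectal cancer cells seeded at 5 × 10^3 in a colony growth assay. Cells were dosed daily with 1, 5 or 10 μM compound in DMSO, with DMSO alone as the negative control. After 10 days cells were fixed in 10% methanol/acetic acid, stained with 1% crystal violet and quantified by image analysis. Mean ± SEM of at least three independent experiments.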

The test system of a further assay is RKO. As to the kind of experiment: Growth inhibition of Wnt-negative human RKO cells at >10 uM. Format: functional, cell-based.
For assay [1], the target named is T1, Protein mono-ADP-ribosyltransferase PARP3 (Homo sapiens) (UniProt Q9Y6F1).
T1 sequence (whole entry): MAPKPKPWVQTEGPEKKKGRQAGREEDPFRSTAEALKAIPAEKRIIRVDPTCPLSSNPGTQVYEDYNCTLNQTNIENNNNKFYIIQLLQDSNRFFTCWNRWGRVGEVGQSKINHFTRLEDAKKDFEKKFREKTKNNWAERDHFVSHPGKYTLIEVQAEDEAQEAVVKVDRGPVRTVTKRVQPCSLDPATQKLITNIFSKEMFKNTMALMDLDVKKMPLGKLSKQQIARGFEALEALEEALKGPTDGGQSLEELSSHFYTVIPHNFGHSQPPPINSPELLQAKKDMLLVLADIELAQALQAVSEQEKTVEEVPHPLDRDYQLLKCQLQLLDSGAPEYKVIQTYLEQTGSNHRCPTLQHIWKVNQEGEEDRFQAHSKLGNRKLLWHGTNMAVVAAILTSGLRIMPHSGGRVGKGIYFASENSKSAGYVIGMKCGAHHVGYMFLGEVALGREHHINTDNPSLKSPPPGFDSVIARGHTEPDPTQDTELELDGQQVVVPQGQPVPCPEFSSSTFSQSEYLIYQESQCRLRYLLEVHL
As to the kind of experiment: Inhibition of human recombinant PARP3 at 10 uM incubated for 1 hr using NAD+, biotinylated NAD+ and activated DNA by luminescence based assay. Put shortly:
(§1)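 Recombinant PARP enzyme reactions were run in duplicate for 1 h at rt on histone-coated plates in Tris·HCl pH 8.0 buffer with NAD+, biotinylated NAD+ and activated DNA. Detection used streptavidin-HRP for 30 min at rt, then a chemiluminescent developer. % inhibition = 100 − % activity, scaled between the no-compound (100%) and no-enzyme (0%) signals.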

Assay [2] addresses T2, Poly [ADP-ribose] polymerase tankyrase-1 (Homo sapiens, UniProt O95271).
T2 sequence (O95271 whole entry): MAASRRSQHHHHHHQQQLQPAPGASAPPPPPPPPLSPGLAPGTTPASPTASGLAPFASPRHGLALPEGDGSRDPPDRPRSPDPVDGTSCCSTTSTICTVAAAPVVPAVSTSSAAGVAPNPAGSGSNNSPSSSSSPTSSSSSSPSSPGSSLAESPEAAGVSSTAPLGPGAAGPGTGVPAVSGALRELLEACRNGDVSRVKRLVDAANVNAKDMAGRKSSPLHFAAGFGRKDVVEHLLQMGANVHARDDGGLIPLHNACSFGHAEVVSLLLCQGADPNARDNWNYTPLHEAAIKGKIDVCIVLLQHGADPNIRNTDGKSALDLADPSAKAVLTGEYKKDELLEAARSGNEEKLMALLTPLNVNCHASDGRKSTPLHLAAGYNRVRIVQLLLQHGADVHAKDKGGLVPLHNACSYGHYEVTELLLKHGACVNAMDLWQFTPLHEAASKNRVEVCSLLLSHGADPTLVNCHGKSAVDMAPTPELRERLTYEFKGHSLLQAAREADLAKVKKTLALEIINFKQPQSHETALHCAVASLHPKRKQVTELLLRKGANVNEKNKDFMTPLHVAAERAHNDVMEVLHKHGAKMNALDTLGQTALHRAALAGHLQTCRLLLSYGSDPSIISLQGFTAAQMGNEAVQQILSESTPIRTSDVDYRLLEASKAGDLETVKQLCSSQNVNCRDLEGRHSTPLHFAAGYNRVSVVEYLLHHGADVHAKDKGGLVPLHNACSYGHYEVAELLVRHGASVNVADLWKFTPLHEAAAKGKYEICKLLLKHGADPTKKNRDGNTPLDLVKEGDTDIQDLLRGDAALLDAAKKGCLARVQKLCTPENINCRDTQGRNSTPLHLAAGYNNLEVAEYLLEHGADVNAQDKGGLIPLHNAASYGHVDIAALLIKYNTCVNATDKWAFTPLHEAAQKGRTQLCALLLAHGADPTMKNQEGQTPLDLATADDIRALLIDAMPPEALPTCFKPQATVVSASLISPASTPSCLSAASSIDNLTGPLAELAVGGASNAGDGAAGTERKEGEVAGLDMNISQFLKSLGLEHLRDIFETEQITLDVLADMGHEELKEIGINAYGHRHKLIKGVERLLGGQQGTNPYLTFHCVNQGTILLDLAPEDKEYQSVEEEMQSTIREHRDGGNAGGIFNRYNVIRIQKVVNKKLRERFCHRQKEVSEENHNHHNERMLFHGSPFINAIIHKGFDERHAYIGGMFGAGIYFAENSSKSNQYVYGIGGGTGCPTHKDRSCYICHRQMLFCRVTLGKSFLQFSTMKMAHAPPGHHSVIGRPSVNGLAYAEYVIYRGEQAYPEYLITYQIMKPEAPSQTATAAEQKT
Kind of assay: Inhibition of GST-tagged human recombinant TNKS1 incubated for 1 hr using NAD+, biotinylated NAD+ and activated DNA by luminescence based assay.

In assay [3] the target is T3, Protein mono-ADP-ribosyltransferase TIPARP (Homo sapiens) (UniProt Q7Z3E1).
T3 sequence (whole entry): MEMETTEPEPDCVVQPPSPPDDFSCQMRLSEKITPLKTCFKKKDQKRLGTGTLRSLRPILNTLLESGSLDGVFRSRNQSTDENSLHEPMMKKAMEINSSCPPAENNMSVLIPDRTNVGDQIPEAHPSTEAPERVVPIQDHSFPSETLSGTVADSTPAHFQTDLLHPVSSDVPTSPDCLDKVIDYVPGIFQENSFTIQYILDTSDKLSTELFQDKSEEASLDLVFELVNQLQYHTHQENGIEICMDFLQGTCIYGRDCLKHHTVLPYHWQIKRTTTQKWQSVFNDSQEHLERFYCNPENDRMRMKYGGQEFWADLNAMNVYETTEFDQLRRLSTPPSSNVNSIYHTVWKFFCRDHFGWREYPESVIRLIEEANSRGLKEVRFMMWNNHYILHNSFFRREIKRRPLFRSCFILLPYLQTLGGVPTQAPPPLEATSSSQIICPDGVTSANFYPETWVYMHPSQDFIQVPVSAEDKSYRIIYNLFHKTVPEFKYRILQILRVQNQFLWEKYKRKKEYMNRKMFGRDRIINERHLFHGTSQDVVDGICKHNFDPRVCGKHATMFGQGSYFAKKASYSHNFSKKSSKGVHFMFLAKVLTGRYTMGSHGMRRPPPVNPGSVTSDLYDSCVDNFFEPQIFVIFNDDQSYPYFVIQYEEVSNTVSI
As to the kind of experiment: Inhibition of human recombinant PARP7 at 10 uM incubated for 1 hr using NAD+, biotinylated NAD+ and activated DNA by luminescence based assay. Put shortly: as §1

In the case of `CC(C)(C)c1ccc(-c2nc3c(sc4ccccc43)c(=O)[nH]2)cc1`, the “growth inhibition (GI)” value in the assay on DLD-1 and with RKO was “Active” in each case. Besides, the inhibition in assay [1] is 1%; in assay [3], 7%. Further, the IC50 in assay [2] worked out at 0.0213 µM.
